Results as given in publication PMC3076219 (European journal of immunology, 2009).

Experiments:
CXCR2 [1] = details: ref [33], [34]; cited from earlier work
neutrophils [2] = test: Calcium mobilization of neutrophils; format: cell-based, human; details: ATP 5 µM; for [Ca2+]i time of decline to baseline: fMLF 100 nM, CXCL8 10 nM, Fig. 3A
CXCR2 [3] = test: CXCR2 surface expression on neutrophils, flow cytometry; format: cell-based, human; details: 3h; for CXCR2 surface expression, chemokine treated: 1 nM, 5 nM, 10 nM (50 nM), Fig. 2E-G
CXCR1 [4] = test: CXCR1 surface expression on neutrophils, flow cytometry; format: cell-based, human; details: 3h; for CXCR1 down-regulation at higher dose: 50 nM; for CXCR1 surface expression, chemokine treated: 1 nM, 5 nM, 10 nM (50 nM), Fig. 2E-G
In short: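 Human blood neutrophils were isolated by dextran sedimentation and Ficoll (>95% CD16+) and held at 5×10^6/mL in RPMI 1640 with 1% FBS. They were treated 3h with a dose series (test peptide 1–10 µM; chemokines 1, 5, 10, 50 nM) or with 5 µM for 0.5–3h. Cells were blocked in 10% human serum and stained with anti-CXCR1-APC/anti-CXCR2-FITC or anti-P2X7-FITC, plus anti-CD16. Read-out was flow cytometry GMFI.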

P2X7 = P2X7 receptor blockers; monocytes; ref [14]; cited from earlier work
monocytes [5] = test: Migration of monocytes, 24-well Transwell; format: cell-based, human; details: LL-37 5 µM, CXCL1 50 nM, WKYMVm 5 µM, ATP 50 µM, BzATP 50 µM; 90 min, 37°C; Fig. 7F
In short: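 CFSE-labelled monocytes or THP-1 cells (5 µM, 5 min RT) at 2×10^6/mL in phenol-red-free RPMI 1640 with 1% FBS went in the Transwell upper chamber (3-µm pores). Stimuli in the lower chamber included CXCL1 50 nM, WKYMVm 5 µM and ATP/BzATP 50 µM. Cells were used with or without 20 min preincubation with 10 µM CXCR2 antagonist. Incubation at 37 °C lasted 90 min for monocytes and 2 h for THP-1. Lower-well cells were read at 495 nm against a standard curve, in quadruplicate.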

THP-1 cells = test: Calcium mobilization in THP-1 cells; format: cell-based; details: THP-1; Fig. 7C
In short: (§1)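 Peripheral blood monocytes (kit-isolated from PBMC, CD14-checked) or THP-1 cells at 10^7/mL were loaded with 5 µM Indo-1-AM for 7 min at 37 °C, then held 10 min at RT and washed in cold PBS. Cells were run at 2×10^6/mL in KRP (PBS, 1.5 mM CaCl2, 1.5 mM MgSO4). After baseline they got a first stimulus, then a second. Flow cytometry used 351 nm excitation and the 405:485 nm ratio, gating live cells. Three independent experiments.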

CXCR2 [6] = test: CXCR2 surface expression on monocytes; format: cell-based, human; details: Supporting information Fig. 2
neutrophils [7] = test: Cross-desensitization of calcium mobilization of neutrophils; format: cell-based, human; details: for cross-desensitization of response to fMLF by LL-37, CXCL7, CXCL1: data not shown
monocytes [8] = test: Calcium mobilization in monocytes; format: cell-based, human; details: ATP or WKYMVm first, then LL-37; Fig. 7D
In short: as §1

CXCR2 [9] = test: Calcium mobilization in HEK293/CXCR2 cells; format: cell-based, human; details: Indo-1; Fig. 7A-B
In short: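 They were washed in cold PBS, pelleted at 200 × g for 10 min at 4 °C, and resuspended in PBS with Ca/Mg. […] [Ca2+]i was read as the 405:485 nm ratio by flow cytometry, gating on living cells.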

CXCR1 [10] = test: Calcium mobilization in HEK293/CXCR1 cells; format: cell-based, human; details: Indo-1; Fig. 7A-B
In short: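 CXCR1-transfected HEK293 cells were loaded with 5 µM Indo-1-AM in 5 µM pluronic F-127/PBS for 30 min at RT. They were washed in cold PBS, spun at 200 × g for 10 min at 4 °C and suspended in PBS with calcium and magnesium. Stimulation followed baseline recording. Flow cytometric [Ca2+]i was read as the 405:485 nm emission ratio with 351 nm excitation. Three independent experiments.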

CXCR1 [11] = test: Confocal analysis of CXCR1 internalization in neutrophils; format: cell-based, human; details: 37°C
In short: (§2)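 Neutrophils came from citrated donor blood by dextran sedimentation and Ficoll gradient. […] Cells were fixed in 2% paraformaldehyde, permeabilised with saponin and blocked with human serum. Anti-CXCR1 or anti-CXCR2 mAb (4°C), then Alexa 488 anti-mouse IgG, DAPI mount, confocal imaging; three independent experiments.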

[12] = test system: 125I-CXCL8 specific binding sites on neutrophils (CXCR1/2); test: Competition with 125I-CXCL8 for binding to neutrophils; design: species or system human; details: 1.25 nM 125I-CXCL8, 2h on ice, triplicate, dose-dependent, Fig. 5B
CXCR2 [13] = test: Confocal analysis of CXCR2 internalization in neutrophils; format: cell-based, human; details: 37°C
In short: as §2

[14] = test system: CXCR2 transfected HEK293 cells; test: Secondary necrosis of CXCR2 transfected HEK293 cells; format: cell-based; details: Supporting information Fig. 4
[15] = test system: CXCR1 transfected HEK293 cells; test: Secondary necrosis of CXCR1 transfected HEK293 cells; format: cell-based; details: Supporting information Fig. 4
CXCR1 [16] = details: ref [33], [34]; cited from earlier work
[17] = fMLF 50 nM, 100 nM, 200 nM, Fig. 2A
[18] = ATP 30 µM, 300 µM, 3000 µM, Fig. 2C
[19] = CXCL7 50 nM or CXCL1 50 nM, 60 min, data not shown
[20] = LL-37 5 µM or CXCL8 50 nM, 1 h, Fig. 8

CXCL3: CXC chemokine
affinity for CXCR2 (CXCR2 [1]): high affinity

fMLF [reference compound]
[Ca2+]i time of decline to baseline (neutrophils [2]): ≤ 200 s
CXCR2 surface expression (CXCR2 [3]; [17]): caused down-regulation of both CXCR2 and CXCR1 expression with similar kinetics
CXCR1 surface expression (CXCR1 [4]; [17]): caused down-regulation of both CXCR2 and CXCR1 expression with similar kinetics

Nc1ncnc2c1ncn2[C@@H](C=O)O[C@@H](C=O)COP(=O)(O)OP(=O)(O)OP(=O)(O)O [oxATP]
block of LL-37-induced release of IL-1β (P2X7): did not completely block the release of IL-1β

Nc1ncnc2c1ncn2[C@@H]1O[C@H](COP(=O)(O)OP(=O)(O)OP(=O)(O)O)[C@@H](OC(=O)c2ccc(C(=O)c3ccccc3)cc2)[C@H]1O [BzATP]
stimulation of migration of monocytes (monocytes [5]): only LL-37 stimulated migration of monocytes
block of LL-37 induced calcium mobilization by ATP / BzATP (THP-1 cells): not BzATP was able to partially block
CXCR2 down-regulation on monocytes (CXCR2 [6]): but not ATP or BzATP, all down-regulate CXCR2

Nc1ncnc2c1ncn2[C@@H]1O[C@H](COP(=O)(O)OP(=O)(O)OP(=O)(O)O)[C@@H](O)[C@H]1O [ATP, reference compound]
stimulation of migration of monocytes (monocytes [5]): only LL-37 stimulated migration of monocytes
block of LL-37 induced calcium mobilization by ATP / BzATP (THP-1 cells): able to partially block
[Ca2+]i time of decline to baseline (neutrophils [2]): ≤ 200 s
calcium flux response in the absence of extracellular Ca2+ (neutrophils [2]; PBS without calcium and magnesium, LL-37 5 µM, WKYMVm 5 µM, Fig. 3C): only the WKYMVm peptide is capable of generating a calcium flux response
CXCR2 surface expression (CXCR2 [3]; [18]): no down-regulation of either CXCR1 or CXCR2
CXCR2 down-regulation on monocytes (CXCR2 [6]): but not ATP or BzATP, all down-regulate CXCR2
CXCR1 surface expression (CXCR1 [4]; [18]): no down-regulation of either CXCR1 or CXCR2
cross-desensitization of LL-37 response by ATP (neutrophils [7]; ATP first, then LL-37, Supporting information Fig. 3A-B): unable to block calcium mobilization stimulated by LL-37 in neutrophils
cross-block of LL-37 stimulated calcium mobilization in monocytes (monocytes [8]): neither ATP nor WKYMVm cross-block LL-37 stimulated calcium mobilization

CN([C@@H](Cc1ccc(OS(=O)(=O)c2cccc3cnccc23)cc1)C(=O)N1CCN(c2ccccc2)CC1)S(=O)(=O)c1cccc2cnccc12 [KN62]
block of LL-37-induced release of IL-1β (P2X7): did not completely block the release of IL-1β

CXCL1: recombinant human chemokine, predominantly CXCR2 specific
stimulation of migration of monocytes (monocytes [5]): only LL-37 stimulated migration of monocytes
calcium mobilization in CXCR2 transfected HEK293 cells (CXCR2 [9]): weak but similar patterns of calcium mobilization
calcium mobilization in CXCR1 transfected HEK293 cells (CXCR1 [10]): only CXCL8 gave a response
CXCR1 translocation (internalization) (CXCR1 [11]; [19]): caused only CXCR2 receptor translocation to the cytoplasm
affinity for CXCR2 (CXCR2 [1]): high affinity
maximum competition of 125I-CXCL8 binding ([12]; 2×10^6 cells): around 50%
displacement of 125I-CXCL8 [12]: partly displace
CXCR2 translocation (internalization) (CXCR2 [13]; [19]): caused only CXCR2 receptor translocation to the cytoplasm
generation of secondary necrotic cells, HEK293/CXCR2 [14]: not with CXCL1
CXCR2 surface expression, chemokine treated (CXCR2 [3]): down-regulated CXCR2 but not CXCR1 in a limited dose-dependent manner
CXCR2 down-regulation on monocytes (CXCR2 [6]): down-regulate CXCR2
CXCR1 down-regulation at higher dose (CXCR1 [4]): down-regulate CXCR1 at higher doses
CXCR1 surface expression, chemokine treated (CXCR1 [4]): down-regulated CXCR2 but not CXCR1
cross-desensitization of response to fMLF by LL-37, CXCL7, CXCL1 (neutrophils [7]): do not cross-sensitize fMLF stimulation
generation of secondary necrotic cells, HEK293/CXCR1 [15]: not with CXCL1

CXCL5: CXC chemokine
affinity for CXCR2 (CXCR2 [1]): high affinity

CXCL6: CXC chemokine
affinity for CXCR1 (CXCR1 [16]): high affinity
affinity for CXCR2 (CXCR2 [1]): high affinity

CXCL8: recombinant human chemokine that binds both CXCR1/2
affinity for CXCR1 (CXCR1 [16]): high affinity
calcium mobilization in CXCR2 transfected HEK293 cells (CXCR2 [9]): weak but similar patterns of calcium mobilization
calcium mobilization in CXCR1 transfected HEK293 cells (CXCR1 [10]): gave a response
[Ca2+]i time of decline to baseline (neutrophils [2]): less than 100 s
CXCR1 translocation (internalization) (CXCR1 [11]; [20]): translocation of both CXCR1 and CXCR2 to the cytoplasm
affinity for CXCR2 (CXCR2 [1]): high affinity
CXCR2 translocation (internalization) (CXCR2 [13]; [20]): translocation of both CXCR1 and CXCR2 to the cytoplasm
CXCR2 surface expression, chemokine treated (CXCR2 [3]): significantly down-regulated both CXCR1 and CXCR2
CXCR2 down-regulation on monocytes (CXCR2 [6]): down-regulate CXCR2
CXCR1 surface expression, chemokine treated (CXCR1 [4]): significantly down-regulated both CXCR1 and CXCR2
cross-desensitization of response to CXCL1 (neutrophils [7]; CXCL8 10 nM first, CXCL1 10 nM 160 s later, Fig. 4C): completely blocked
cross-desensitization of response to CXCL7 (neutrophils [7]; CXCL8 10 nM first, CXCL7 10 nM 160 s later, Fig. 4B): completely blocked
cross-desensitization of response to LL-37 (neutrophils [7]; CXCL8 10 nM first, LL-37 5 µM 160 s later, Fig. 4A): completely blocked
cross-desensitization of response to fMLF (neutrophils [7]; CXCL8 10 nM first, fMLF 100 nM 160 s later, Fig. 4D): failed to cross-sensitize fMLF stimulation

CXCL2: CXC chemokine
affinity for CXCR2 (CXCR2 [1]): high affinity

B1: CXCL7: recombinant human chemokine, rather CXCR2 specific (protein, UniProt P02775 59-128, looked up)
Neutrophil-activating peptide …: AELRCMCIKTTSGIHPKNIQSLEVIGKGTHCNQVEVIATLKDGRKICLDPDAPRIKKIVQKKLAGDESAD
modifications: Neutrophil-activating peptide 2
CXCR1 translocation (internalization) (CXCR1 [11]; [19]): caused only CXCR2 receptor translocation to the cytoplasm
affinity for CXCR2 (CXCR2 [1]): high affinity
CXCR2 translocation (internalization) (CXCR2 [13]; [19]): caused only CXCR2 receptor translocation to the cytoplasm
CXCR1 down-regulation at higher dose (CXCR1 [4]): down-regulate CXCR1 at higher doses
CXCR1 surface expression, chemokine treated (CXCR1 [4]): less discriminatory towards CXCR2 compared to LL-37
cross-desensitization of response to fMLF by LL-37, CXCL7, CXCL1 (neutrophils [7]): do not cross-sensitize fMLF stimulation
